# Shown are actives, neighbours in structure and some others; about 2.9% of the full set was active somewhere.
# MEKK2 WT-MEK5: modulators of MEK5 binding to wildtype MEKK2, primary screen, biochemical, multiplex bead flow cytometry, Alexa488-MEK5; Mitogen-activated protein kinase kinase kinase 2 (Homo sapiens), Q9Y2U5; Alexa488-MEK5 binding to MEKK2 WT; actives lie on both sides; binding response (% of control), % at 10 µM; actives 1.1% (n = 290,000); in the data active = binding response below about 67% or above about 130%
# MEKK2mut PB1 HTS: MEK5 binding signal on mutant MEKK2 PB1, primary screen, biochemical, multiplex bead flow cytometry, Alexa488-MEK5 | Alexa488-MEK5 binding to MEKK2 mutant | percent response, % at 10 µM | actives 0.35% (n = 290,000) | AID 1530, 2009; in the data active = percent response above about 24%, passing the limit was not always enough
# Apaf-1 inh: inhibitors of human Apaf-1 apoptosome, primary screen, biochemical, DEVD-Rh110 fluorescence, uHTS; Apoptotic protease-activating factor 1 (Homo sapiens), O14727; inhibition, % at 20 µM; reconstituted apoptosome caspase-3 activity; actives 0.71% (n = 330,000); active = inhibition of at least 40% at 20 µM;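 also: plate controls were DMSO wells for no effect and DEVD-CHO caspase inhibitor wells for full effect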
#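 Material: reconstituted apoptosome with Apaf-1, cytochrome c, caspase-9, procaspase-3, dATP; medium: pH 7.5 Hepes buffer with CHAPS, BSA, DTT; also added: cytochrome c and DEVD-Rh110 substrate; timing: 30 min plus 50 min, RT; signal: Rh110 fluorescence intensity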
# UBC13 polyUb: UBC13 polyubiquitin chain formation inhibitors, primary screen, biochemical, TR-FRET, uHTS; Ubiquitin-conjugating enzyme E2 N (Homo sapiens), P61088; inhibition, % at 20 µM; actives 0.47% (n = 330,000); AID 485273, 2010; in the data active = inhibition above about 45%, passing the limit was not always enough
# Target sequence (P61088 whole entry, looked up): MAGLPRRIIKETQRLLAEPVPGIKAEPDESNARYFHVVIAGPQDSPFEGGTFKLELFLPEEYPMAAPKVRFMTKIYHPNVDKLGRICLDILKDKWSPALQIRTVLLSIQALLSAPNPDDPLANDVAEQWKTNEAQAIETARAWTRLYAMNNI
# MEKK3 PB1 HTS: modulators of MEKK3-MEK5 PB1 binding, primary screen, biochemical, wildtype MEKK3, multiplex bead flow cytometry, Alexa488-MEK5; actives 1.4% (n = 290,000); bead-based flow cytometry, Alexa488-MEK5 binding to MEKK3; actives lie on both sides; 0 = blocked by unlabeled MEK5, 100 = vehicle; AID 1529, 2009; binding response (% of control), % at 10 µM;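 active = binding response more than 3 SD above or below the average of its plate-row segment, actives on both sides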;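 also: Alexa488 bead fluorescence after subtracting the streptavidin-only scavenger bead signal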
# MEKK2wt confirm: modulators of MEK5 binding to wildtype MEKK2, confirmation, biochemical, single concentration, multiplex bead flow cytometry; Alexa488-MEK5 binding to MEKK2 WT; actives lie on both sides; shares compounds with MEKK3 PB1 HTS; AID 1892, 2009; actives 2.4% (n = 5,900); binding response (% of control), % at 10 µM; in the data active = binding response below about 16% or above about 210%; inactive = in between
# MEKK2mut confirm: mutant MEKK2 PB1-MEK5 binding signal retest – biochemical, single concentration, multiplex bead flow cytometry, confirmation; actives 2% (n = 5,900); Alexa488-MEK5 binding to MEKK2 mutant; shares compounds with MEKK3 PB1 HTS; AID 1893, 2009; percent response, % at 10 µM; in the data active = percent response mostly above about 71%, no sharp cut-off; inactive = mostly below about 38%;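 also: higher means compound restores mutant binding toward wildtype level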
# MEKK3-MEK5 inh: MEKK3 wild-type PB1 binding to MEK5, inhibitors, confirmation, biochemical, bead multiplex flow cytometry, single concentration, wildtype | shares compounds with MEKK3 PB1 HTS | Alexa488-MEK5 binding to MEKK3; stronger effect = lower value | binding response (% of control), % at 10 µM | actives 1.8% (n = 5,900) | AID 1894, 2009;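 active = binding response below 72% of control, or above a set upper limit, though filed actives all read lower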;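 also: 100% = DMSO only wells and 0% = binding blocked by excess unlabeled MEK5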
# * = called active by the depositor; u = inconclusive; x = no result shown; [ ] = dose if it differs, or a comment.
SMILES,MEKK2 WT-MEK5,MEKK2mut PB1 HTS,Apaf-1 inh,UBC13 polyUb,MEKK3 PB1 HTS,MEKK2wt confirm,MEKK2mut confirm,MEKK3-MEK5 inh
CCN(CC)Cc1c(O)ccc2c(=O)c(-c3ccccc3OC)coc12,104.0,1.0,-1.2,11.8,102.0,x,x,x
CN(C)C(=O)N1CCC(C(=O)NCc2ccc(F)cc2)CC1,101.0,4.0,3.2,-0.2,98.0,x,x,x
Cc1[nH]nc(SCC(=O)NCc2ccc(F)cc2)c1[N+](=O)[O-],103.0,-1.0,1.8,6.7,131.0*,104.0,2.0,101.0
COc1ccc(C(=O)NCc2ccc3c(c2)OCO3)cc1,96.0,-1.0,-9.7,-3.9,102.0,x,x,x
Cc1cnc(C(=O)Nc2cccc3ncccc23)cn1,102.0,0.0,-6.9,-2.4,102.0,x,x,x
CCCC1Cc2c(sc(NC(=S)NC(=O)c3ccccc3)c2C#N)CO1 (stereo not given),105.0,0.0,10.1,-16.7,134.0*,97.0,-3.0,93.0
O=C(CSc1ccc2nnc(CCNC(=O)c3ccccc3)n2n1)NCCc1ccccc1,102.0,4.0,6.0,3.7,103.0,x,x,x
O=C(Cc1ccc(-n2c(=O)[nH]c3ccsc3c2=O)cc1)NCc1cccnc1,109.0,1.0,3.9,-11.3,139.0*,103.0,0.0,101.0
O=C(CN1C(=O)c2ccccc2C1=O)OCC(=O)c1ccccc1,x,x,14.8,0.5,x,x,x,x
Cc1cc(Cl)ccc1NC(=S)N(CCCN1CCOCC1)Cc1cccs1,106.0,0.0,6.9,4.1,128.0*,108.0,3.0,105.0
COc1nccnc1NS(=O)(=O)c1ccc(NC(=S)NC(=O)c2ccc(F)c(F)c2)cc1,106.0,1.0,3.9,u,154.0*,98.0,1.0,97.0
C=CCNCCOc1cccc(Br)c1,106.0,0.0,8.4,-3.6,113.0,x,x,x
O=C1NCCCC1C(=O)N1CCN(C(c2ccccc2)c2ccccc2)CC1 (stereo not given),98.0,-9.0,-9.7,-3.3,82.0*[inhibitor],103.0,7.0,108.0
OC1(c2cccc(C(F)(F)F)c2)CCN(CCN2CCCCC2)CC1,140.0*,16.0,3.8,7.2,109.0,137.0,31.0,106.0
O=[N+]([O-])c1ccc(C2=NN(c3ccccc3)C(c3ccco3)C2)cc1 (stereo not given),33.0*,124.0*,x,x,107.0,83.0,-33.0,93.0
CC(=O)C1=C(O)C(=O)N(c2ccc(S(=O)(=O)Nc3nccs3)cc2)C1c1ccc([N+](=O)[O-])cc1 (stereo not given),62.0*[inhibitor],-47.0,6.1,-5.9,57.0*[inhibitor],103.0,4.0,105.0
Cc1nc2ccccc2n1-c1ccccc1,112.0,11.0,0.8,-6.1,108.0,x,x,x
CC(C)NS(=O)(=O)c1ccc(CCC(=O)Nc2ccc3c(c2)OCCO3)cc1,114.0,3.0,7.2,7.5,164.0*,101.0,-2.0,95.0
O=C1N=C2N(CCN3CCCCC3)c3ccccc3N2/C1=C\c1ccc([N+](=O)[O-])o1,91.0,-3.0,x,x,93.0,x,x,x
COc1ccc(C(OCC(O)CNCCc2ccc(S(N)(=O)=O)cc2)c2ccc(OC)cc2)cc1 (stereo not given),121.0,11.0,8.1,17.2,100.0,x,x,x
Cc1ccc(N/N=C(\C#N)C(=N)N2CCOCC2)cc1,108.0,-1.0,-15.0,4.3,104.0,x,x,x
COc1ccc(N2C(=O)C3ON(C4SC(=S)N(C)C4(C)C)C(c4ccc(Cl)cc4)C3C2=O)cc1 (stereo not given),108.0,0.0,11.7,1.2,151.0*,99.0,-2.0,98.0
O=C(NCCN1CCCCCC1)c1ccc(CS(=O)(=O)c2ccc(Br)cc2)o1,169.0*,26.0*,32.3,31.9,99.0,183.0,59.0,113.0
O=[N+]([O-])c1ccccc1CN1CCN(c2ncccn2)CC1,105.0,4.0,-13.4,-4.8,106.0,x,x,x
O=C(NCC1CCCO1)C1CCCN1C(=O)Nc1ccc(Cl)c(Cl)c1 (stereo not given),5.0*[inhibitor],-46.0,3.1,-6.8,4.0*[inhibitor],101.0,4.0,100.0
SMILES,MEKK2 WT-MEK5,MEKK2mut PB1 HTS,Apaf-1 inh,UBC13 polyUb,MEKK3 PB1 HTS,MEKK2wt confirm,MEKK2mut confirm,MEKK3-MEK5 inh
COc1nc(Nc2ccccc2F)nc(OC)n1,102.0,25.0*,-8.0,10.1,102.0,105.0,1.0,101.0
CCCc1nn(C)c(C(=O)Nc2ccc(CC)cc2)c1Cl,106.0,2.0,17.5,-1.8,106.0,x,x,x
O=C(O)C1CC(=O)N(c2ccc(OCc3ccccc3)cc2)C1 (stereo not given),76.0,-3.0,2.7,0.2,72.0*[inhibitor],103.0,-1.0,101.0
C=CCNc1nc(NCc2ccccc2)c(C#N)c2c1CN(C)CC2,121.0,9.0,2.4,14.1,104.0,x,x,x
COc1cc(/C=N/N=C(N)N)ccc1OCc1ccccc1Cl,229.0*,35.0,34.3,54.5*,117.0,189.0,41.0,101.0
CCN(CC)Cc1c(O)ccc2c(=O)c(-c3ccccc3Cl)coc12,102.0,25.0*,0.7,12.9,104.0,102.0,-1.0,102.0
NC(=O)c1c(NC(=O)COC(=O)c2ccc(S(=O)(=O)Nc3ccccc3)cc2)sc2c1CCCC2,97.0,-3.0,1.1,-24.5,107.0,x,x,x
Cc1ccc(NC(=O)C2CCN(S(=O)(=O)c3ccc4c(c3)NC(=O)C(C)S4)CC2)cc1Cl (stereo not given),103.0,-2.0,19.4,-7.5,100.0,x,x,x
CN1CCN(S(=O)(=O)c2ccc(NC(=O)c3ccc(Br)s3)cc2)CC1,138.0*,13.0,10.3,4.8,114.0,118.0,15.0,109.0
Nc1nccnc1C(=O)OCC(=O)NCCc1ccc(S(N)(=O)=O)cc1,x,x,-3.3,10.1,x,x,x,x
Cc1cccc(NS(=O)(=O)c2c(C)n[nH]c2C)c1,90.0,-5.0,-22.3,-4.4,81.0*[inhibitor],96.0,-11.0,94.0
COc1cc(CCC(=O)Nc2ccc(Br)c(C(F)(F)F)c2)cc(OC)c1OC,112.0,0.0,15.2,17.4,151.0*,105.0,1.0,102.0
